Results reported in ChEMBL document CHEMBL1126774, “Synthesis and antiviral activity of novel 5-(1-azido-2-haloethyl) and 5-(1-azido-, amino-, or methoxyethyl) analogs of 2'-deoxyuridine” (J Med Chem, 1993).

Assays:
Raji = assay: Inhibitory concentration of the drug against the antigen production against P3HR-1 strain of epstein barr virus-2 (EBV) in Raji cells; assay type: functional, cell-based; conditions: Homo sapiens
Method in brief: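 Raji cells infected with EBV P3HR-1; drug added after adsorption (45 min, 37 °C) and washing, then 2 days in complete medium. Cells counted, smears stained with monoclonal antibodies to early antigen components and VCA plus fluorescent detection; positive cells counted. Value is concentration (µM) reducing antigen production to 50% of untreated infected controls.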

Homo sapiens [1] = species on record: Homo sapiens; assay: Concentration of the drug required to reduce the proliferation of human foreskin fibroblast cells; assay type: functional
Method in brief: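 HFF cells seeded 24 h before in MEM + 10% FBS; drugs serially diluted 1:5 in MEM + 10% FBS over 100 µg/mL to 0.03 µg/mL, 72 h at 37 °C in CO2; cells trypsinized and counted on a Coulter counter; value is concentration (µM) reducing proliferation to 50% of untreated controls.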

[2] = Inhibitory concentration of the drug against the cytopathic effect for E-377 strain of herpes simplex virus-1 (HSV-1) in human HFF cells; assay type: functional, cell-based
Method in brief: (§1)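 HFF CPE assay: low-passage cells seeded 24 h before in MEM + 10% FBS, switched to MEM + 2% FBS. Drug added in triplicate, serially diluted 1:5, plus HSV-1 or HSV-2 at 1000 PFU/well; 3 days at 37 °C in CO2. Staining with 0.1% crystal violet, read at 620 nm. Value is concentration (µM) reducing CPE by 50%.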

Homo sapiens [3] = species on record: Homo sapiens; assay: Concentration of the drug required to reduce the uptake of neural red stain by uninfected cell monolayers (HFF); assay type: functional
Method in brief: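 HFF cells plated 24 h before assay at 2.5×10^4 cells/well; drug added in 1:5 serial dilution, incubated 7 days at 37 °C in CO2; 0.01% neutral red in DPBS 1 h, washed, dye extracted with 50% EtOH/1% acetic acid, OD 550 nm; value is concentration (µM) reducing uptake to 50% of untreated uninfected controls.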

[4] = Inhibitory concentration of the drug against the cytopathic effect for MS strain of herpes simplex virus-2 (HSV-2) in human HFF cells; assay type: functional, cell-based; method in brief: as §1
[5] = Inhibitory concentration of the drug against the cytopathic effect for ellen strain of […] in human HFF cells; assay type: functional, cell-based
[6] = tested on: Human cytomegalovirus (Human herpesvirus 5); assay: Inhibitory concentration of the drug against the cytopathic effect for AD169 strain of human cytomegalovirus (HCMV) in human HFF cells

| SMILES | EC50 (Raji) [µM] | EC50 [2] [µM] | EC50 [4] [µM] | EC50 [5] [µM] | EC50 [6] [µM] | IC50 (Homo sapiens [1]) [µM] | IC50 (Homo sapiens [3]) [µM] |
| --- | --- | --- | --- | --- | --- | --- | --- |
| CC(N)c1cn([C@H]2C[C@H](O)[C@@H](CO)O2)c(=O)[nH]c1=O (stereo partly specified) | 44.6 | > 100 | > 100 | > 250 | > 125 | > 250 | > 125 |
| Nc1nc2c(ncn2COC(CO)CO)c(=O)[nH]1 [GANCICLOVIR] | – | – | – | – | 0.5 | 168 | > 390 |
| Nc1nc2c(ncn2COCCO)c(=O)[nH]1 [ACYCLOVIR] | 2.9 | 0.04 | 0.09 | – | – | > 440 | > 440 |
| [N-]=[N+]=NC(CCl)c1cn([C@H]2C[C@H](O)[C@@H](CO)O2)c(=O)[nH]c1=O (stereo partly specified) | 11.1 | 0.06 | 6.6 | 4.5 | > 150 | > 300 | > 150 |
| O=c1[nH]c(=O)n([C@H]2C[C@H](O)[C@@H](CO)O2)cc1/C=C/I | – | 0.02 | 2.21 | 0.01 | 24.8 | 4.4 | 86 |
| COC(C)c1cn([C@H]2C[C@H](O)[C@@H](CO)O2)c(=O)[nH]c1=O (stereo partly specified) | – | 1.7 | 1 | > 87 | 5.9 | 330 | > 175 |

Further lines, with some results ahead:

| EC50 (Raji) [µM] | EC50 [2] [µM] | EC50 [4] [µM] | EC50 [5] [µM] | EC50 [6] [µM] | SMILES | IC50 (Homo sapiens [1]) [µM] | IC50 (Homo sapiens [3]) [µM] |
| --- | --- | --- | --- | --- | --- | --- | --- |
| 4 | 0.5 | 13.2 | 12.3 | > 118 | [N-]=[N+]=NC(CI)c1cn([C@H]2C[C@H](O)[C@@H](CO)O2)c(=O)[nH]c1=O (stereo partly specified) | 76 | > 118 |
| 9.3 | 6.4 | 2.9 | 4 | > 130 | [N-]=[N+]=NC(CBr)c1cn([C@H]2C[C@H](O)[C@@H](CO)O2)c(=O)[nH]c1=O (stereo partly specified) | 91 | > 130 |
| – | > 170 | > 170 | > 67 | > 170 | CC(N=[N+]=[N-])c1cn([C@H]2C[C@H](O)[C@@H](CO)O2)c(=O)[nH]c1=O (stereo partly specified) | 81 | > 170 |
| 12.1 | 0.6 | 1.5 | 66.4 | 0.9 | CCc1cn([C@H]2C[C@H](O)[C@@H](CO)O2)c(=O)[nH]c1=O [EDOXUDINE] | 115 | > 195 |
